Active and inactive are the calls of the source. The rule behind the calls is not given here.
Key:
HepG2 [1] = experiment: Induction of apoptosis in human HepG2 cells assessed as early apoptotic cells at 4 uM after 24 hrs in presence of z-VAD-fmk by annexin V/propidium iodide staining based flow cytometric analysis (reference value: 0.86%); type: functional
[2] = Ratio of HN drug uptake to test compound drug uptake in human HepG2 cells at 5 uM after 12 hrs by HPLC analysis; type: ADME, cell-based; conditions: hepg2, 12 h
How it was run: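 HepG2 cells treated with 5 μM compound or honokiol for 12 h. Mitochondria isolated with a kit by centrifugation at 600g then 11000g, 4 °C, 10 min each. Whole-cell and mitochondrial drug measured by HPLC on a C18 column, methanol-0.1% acetic acid (80:20), at 265 nm (derivative) and 210 nm (honokiol). Run thrice.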

PANC-1 = experiment: Antiproliferative activity against human PANC1 cells assessed as reduction in cell viability after 48 hrs by MTT assay; type: functional, cell-based; conditions: PANC-1, 48 h
How it was run: (§1)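 Cell lines grown at 37 °C in 5% CO2: A2780, A549, HL7702 and PC3 in RPMI 1640; HT29 in McCoy's 5A; HepG2 and PANC-1 in DMEM; all media with 10% FBS and penicillin/streptomycin. Cells seeded and left overnight, then exposed to compound for 48 h. MTT (5 mg/mL solution) added for 4 h at 37 °C, formazan dissolved in DMSO, absorbance read at 570 nm. IC50 taken from viability; run in triplicate.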

HepG2 [3] = experiment: Induction of morphological changes in human HepG2 cells assessed as accumulation of vacuoles at 3 uM after 24 hrs in presence of Nec-1 by microscopic method; type: functional, cell-based
How it was run: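 HepG2 cells pretreated with necrostatin-1 (30 μM, 2 h), then exposed to 3 μM compound. Vacuoles imaged by optical microscopy after 24 h.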

HepG2 [4] = experiment: Induction of mitochondrial dysfunction in human HepG2 cells assessed as increase in MPTP opening at 1 to 4 uM after 24 hrs by JC-1 staining based flow cytometric analysis; type: functional, cell-based; conditions: dose 1-4 µM
HepG2 [5] = experiment: Induction of morphological changes in human HepG2 cells assessed as effect on size of vacuoles at 3 uM after 24 hrs in presence of z-VAD-fmk by microscopic analysis; type: functional, cell-based
How it was run: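 HepG2 cells preincubated with or without z-VAD-fmk (20 μM, 2 h), then treated with 3 μM compound. Vacuole number and size judged from optical microscopy images.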

HepG2 [6] = experiment: Induction of ROS generation in human HepG2 cells at 2 uM measured up to 24 hrs by DCFH-DA staining based flow cytometric analysis; type: functional, cell-based; conditions: time hrs <=24
How it was run: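 HepG2 cells treated for the stated time, then loaded with 10 μM DCFH-DA in FBS-free medium for 30 min in the dark. Washed twice with PBS, trypsinized, pelleted at 1200 rpm for 5 min, resuspended in PBS and read by flow cytometry. Kit Rosup reagent served as positive agent.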

HepG2 [7] = experiment: Induction of apoptosis in human HepG2 cells assessed as early apoptotic cells at 4 uM after 24 hrs by annexin V/propidium iodide staining based flow cytometric analysis (reference value: 1.29%); type: functional
HepG2 [8] = experiment: Induction of autophagy in human HepG2 cells assessed as effect on LC3-2 protein expression at 3 uM after 24 hrs by Western blot analysis; type: functional, cell-based
How it was run: (§2)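 HepG2 cells lysed in RIPA on ice for 20 min; protein measured by BCA. Lysates run on 10% SDS-PAGE and transferred to PVDF. Membranes blocked in 5% nonfat milk/TBST for 2 h, incubated with primary antibodies overnight at 4 °C, then HRP secondary antibody; bands detected by ECL.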

HepG2 [9] = experiment: Induction of apoptosis in human HepG2 cells assessed as necrotic cells at 4 uM after 24 hrs in presence of z-VAD-fmk by annexin V/propidium iodide staining based flow cytometric analysis (reference value: 0.12%); type: functional
HepG2 [10] = experiment: Induction of apoptosis in human HepG2 cells assessed as viable cells at 2 uM after 24 hrs by annexin V/propidium iodide staining based flow cytometric analysis (reference value: 95.3%); type: functional; conditions: read-out: Activity
HepG2 [11] = experiment: Induction of apoptosis in human HepG2 cells assessed as increase in cleaved-caspase 8 protein expression at 1 to 4 uM after 24 hrs by Western blot analysis; type: functional, cell-based; conditions: dose 1-4 µM; how it was run: as §2
HepG2 [12] = experiment: Induction of apoptosis in human HepG2 cells assessed as early apoptotic cells at 1 uM after 24 hrs by annexin V/propidium iodide staining based flow cytometric analysis (reference value: 1.29%); type: functional
HepG2 [13] = experiment: Potency index, ratio of HN IC50 to test compound IC50 for antiproliferative activity against human HepG2 cells; type: functional
How it was run: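 MTT assay after 48 h drug exposure. Cells seeded overnight, MTT (5 mg/mL stock) added for 4 h at 37 °C, formazan dissolved in DMSO, absorbance read at 570 nm. IC50 taken from viability, repeated in triplicate, and the IC50 ratio calculated.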

HepG2 [14] = experiment: Induction of apoptosis in human HepG2 cells assessed as increase in cleaved-PARP protein expression at 1 to 4 uM after 24 hrs by Western blot analysis; type: functional, cell-based; conditions: dose 1-4 µM; how it was run: as §2
HepG2 [15] = experiment: Induction of cell death in human HepG2 cells at 3 uM after 12 hrs in presence of Nec-1 by MTT assay; type: functional, cell-based
How it was run: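 HepG2 cells pretreated with Nec-1 (30 μM) for 2 h, then given 3 μM. Viability measured by MTT with absorbance read at 570 nm.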

L02 = experiment: Antiproliferative activity against human L02 cells assessed as reduction in cell viability after 48 hrs by MTT assay; type: cell-based; conditions: L02, 48 h; how it was run: as §1
HT-29 = experiment: Antiproliferative activity against human HT29 cells assessed as reduction in cell viability after 48 hrs by MTT assay; type: functional, cell-based; conditions: HT-29, 48 h; how it was run: as §1
HepG2 (Homo sapiens) = experiment: Induction of morphological changes in human HepG2 cells assessed as accumulation of cytoplasmic vacuoles at 4 uM after 24 hrs by optical microscopic method
HepG2 [16] = experiment: Induction of apoptosis in human HepG2 cells assessed as necrotic cells at 4 uM after 24 hrs by annexin V/propidium iodide staining based flow cytometric analysis (reference value: 0.11%); type: functional
HepG2 [17] = experiment: Induction of apoptosis in human HepG2 cells assessed as late apoptotic cells at 4 uM after 24 hrs in presence of z-VAD-fmk by annexin V/propidium iodide staining based flow cytometric analysis (reference value: 6.21%); type: functional
HepG2 [18] = experiment: Induction of apoptosis in human HepG2 cells after 24 hrs by annexin V/propidium iodide staining based flow cytometric analysis; type: functional, cell-based; conditions: dose 1-4 µM

C=CCc1ccc(O)c(-c2ccc(OCCCCCc3c4[n+](cc5c(OC)c(OC)ccc35)CCc3cc5c(cc3-4)OCO5)c(CC=C)c2)c1.[I-]
Activity (HepG2 [1]): 6.59%
Ratio [2]: 2.5
IC50 (PANC-1): 3.34 µM
Activity (HepG2 [3]): Active
Activity (HepG2 [4]): Active
Activity (HepG2 [5]): inactive
Activity (HepG2 [6]): Active
Activity (HepG2 [7]): 7.91%
Activity (HepG2 [8]): inactive
Activity (HepG2 [9]): 0.57%
viability at 2 µM (HepG2 [10]): 93.3%
Activity (HepG2 [11]): Active
Activity (HepG2 [12]): 3.27%
Ratio IC50 (HepG2 [13]): 14.6
Activity (HepG2 [14]): Active
Activity (HepG2 [15]): Active
IC50 (L02): 4.61 µM
IC50 (HT-29): > 5 µM
Activity (HepG2 (Homo sapiens)): Active
Activity (HepG2 [16]): 0.41%
Activity (HepG2 [17]): 19.9%
Activity (HepG2 [18]): Dose-dependent effect

Reference: ChEMBL document CHEMBL4673249, “Anticancer Effects of Honokiol via Mitochondrial Dysfunction Are Strongly Enhanced by the Mitochondria-Targeting Carrier Berberine” (J Med Chem, 2020)
